# Screening results (PubChem)
# Sampled rows, rich in hits. Any-hit rate of the full collection: about 1.6%.
# CSN deneddyl inh – inhibitors of CSN-mediated cullin deneddylation, primary screen, biochemical, fluorescence polarization, uHTS; 360,000 compounds, 0.38% hits; inhibition, % at 12.5 µM; AID 651999, 2013; COP9 signalosome complex subunit 5 (Homo sapiens), Q92905; Purified CSN, SCF-Nedd8-OG deneddylation;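 active = pattern-corrected inhibition above about 35%, with an unprinted fluorescence ratio check between 0.5 and 1.5, limit read from the data, passing the limit was not always enough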;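 note: 0% = enzyme with substrate and 100% = substrate without enzyme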
#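 test system = HEK293T-derived human Csn5 enzyme | amount = 0.24 nM Csn5 enzyme, final concentration | medium = Tris/NaCl/DTT buffer, pH 7.5 | schedule = 90 min reaction at room temperature | signal = FP | evaluation = inhibition of Csn5 cleavage, % | compound dosing = single dose of 12.5 µM compound with 0.25% DMSO | probe or stimulus = 10 nM SCFSkp2-Nedd8OG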
# PKA-R2B activ – activators of PKA-R2B holoenzyme, primary screen, biochemical, fluorescence polarization, Cy5-IP20, human. PKA-R2B holoenzyme dissociation; R2B truncated from residue 108, S112A mutant; 0% DMSO only, 100% 113 µM cGMP. activation, % at 11.4 µM. 340,000 compounds, 0.079% hits;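 active = activation above a cutoff set at the mean over all compounds plus 3 SD, cut at about 18% in these data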;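 note: higher means more holoenzyme dissociation and a rise in polarization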
# PKA-R1A act – activators of PKA-R1A holoenzyme, primary screen, biochemical, fluorescence polarization, Cy5-IP20, bovine R1A, mouse PKAc; 340,000 compounds, 0.083% hits; PKA-R1A dissociation; scaled: DMSO 0%, 113 µM cGMP 100%; activation, % at 11.4 µM; cAMP-dependent protein kinase type I-alpha regulatory subunit (Bos taurus) + …;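 active = percent activation above the mean of all tested compounds plus 3 SD, cut at about 19% in these data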;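 note: higher means more PKAc released from R1A so a rise in polarization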
# TPT1 inh – Candida albicans TPT1 enzyme inhibitors, primary screen, biochemical, fluorescence polarization. inhibition, % at 5 µM. recombinant caTPT1, FP RNA substrate dephosphorylation. 300,000 compounds, 0.81% hits. AID 1962, 2009;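 active = inhibition above the mean of all tested compounds plus 3 SD, set per screening campaign, cut at about 24% in these data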;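 note: plate controls were DMSO alone for no effect and ferristatin control at 100 nM for full effect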
# HNF4A DNA FP – change in binding of human HNF4A to DNA, primary screen, biochemical, fluorescence polarization, FITC-DNA; Hepatocyte nuclear factor 4-alpha (Homo sapiens), P41235; 1 h; activity change, % at 10 µM; 360,000 compounds, 0.3% hits; AID 1224865, 2016; in the data active = activity change above about 30%, passing the limit was not always enough
# Target sequence (P41235 whole entry, looked up): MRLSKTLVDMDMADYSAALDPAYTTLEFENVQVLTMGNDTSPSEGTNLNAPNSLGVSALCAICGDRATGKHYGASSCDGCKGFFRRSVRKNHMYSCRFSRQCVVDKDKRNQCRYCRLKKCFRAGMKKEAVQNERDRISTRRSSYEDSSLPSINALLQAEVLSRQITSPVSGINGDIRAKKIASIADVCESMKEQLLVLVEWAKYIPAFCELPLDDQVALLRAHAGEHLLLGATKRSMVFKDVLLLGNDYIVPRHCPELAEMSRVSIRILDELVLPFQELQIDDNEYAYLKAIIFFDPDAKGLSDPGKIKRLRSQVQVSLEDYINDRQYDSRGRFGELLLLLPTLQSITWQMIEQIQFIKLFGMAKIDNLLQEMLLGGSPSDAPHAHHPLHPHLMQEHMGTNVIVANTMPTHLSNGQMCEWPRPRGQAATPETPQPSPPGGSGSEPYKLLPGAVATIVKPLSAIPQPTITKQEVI
# Rpn11 block – Rpn11 (PSMD14) deubiquitinase inhibitors, primary screen, biochemical, fluorescence polarization, uHTS. 26S proteasome non-ATPase regulatory subunit 14 (Homo sapiens), O00487. human 26S proteasome, Ub4-pepOG fluorescence polarization; 20S core pre-blocked with epoxomicin. calls only at 20 µM. 360,000 compounds, 0.59% hits. AID 588493, 2011;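 active = inhibition at 20 µM, scaled to each plate's controls, above about 33%, limit read from the data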
# R2B FP artifact – fluorescence polarization artefacts, biochemical, artefact control for PKA-R2B activator project; shares compounds with PKA-R2B activ; 270 compounds, 6% hits; activation, % at 11.4 µM; FP artifact counterscreen; in the data active = activation above about 20%;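 note: Cy5 labelled IP20 peptide probe with compound but no PKA protein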
# PKA-R2B act conf – activators of PKA-R2B holoenzyme, confirmation, biochemical, fluorescence polarization, human. shares compounds with PKA-R2B activ. PKA-R2B complex, activation. activation, % at 11.4 µM. 270 compounds, 9% hits. AID 504797, 2011; in the data active = activation above about 19%
# * hit, by the source's call; i = inactive; · = not tested or not shown.
SMILES,CSN deneddyl inh,PKA-R2B activ,PKA-R1A act,TPT1 inh,HNF4A DNA FP,Rpn11 block,R2B FP artifact,PKA-R2B act conf
C/C(=N/NC(=O)c1ccoc1C)c1cccc(NC(=O)C2CC2)c1,0.1,11.1,-10.2,-1.0,0.0,i,·,·
COc1cc2cc(CN(Cc3ccc4c(c3)OCO4)C(=O)c3ccco3)c(=O)[nH]c2cc1OC,4.0,20.9*,-2.9,-1.5,-5.3,i,5.3,2.4
CCOC(=O)/C(=N\Nc1ccc(Br)cc1)N1CCN(c2ccccc2OC)CC1,1.2,21.0*,-2.4,·,1.0,i,1.1,2.9
CSc1ncccc1C(=O)NCc1nnc2ccccn12,-0.9,10.2,11.0,·,-0.4,i,·,·
CC(=O)N(c1ccc(Cl)cc1)c1nc(C)cc(C)c1C#N,-0.9,20.1*,5.9,-4.3,1.4,i,0.6,2.7
O=C(c1cc(F)c(F)cc1Cl)N1CCN(c2ncccn2)CC1,-3.0,19.3*,-8.5,-6.5,-3.8,i,-0.1,-2.1
CC(C)NCC(=O)Nc1c2c(nc3ccccc13)CCC2,-1.2,-5.1,-3.7,0.6,5.0,i,·,·
NC(=O)c1ccc(NC(=O)Cc2ccc(S(=O)(=O)N3CCCCC3)cc2)cc1,-1.4,-20.3,-3.4,·,-1.8,i,·,·
COc1ccc(OC)c(-c2nnc3n2N=C(c2ccc(OC)c(OC4CCOC4)c2)CS3)c1 (stereo unspecified),6.5,18.6*,0.9,·,6.5,i,-0.5,-2.5
Cc1ccc(C)c(OC(=O)c2cccc(S(=O)(=O)N3CCN(C)CC3)c2)c1,-2.6,0.9,-0.8,-0.9,1.9,i,·,·
O=C(OC1CCOC1=O)c1ccc(Cl)c(S(=O)(=O)N2CCOCC2)c1 (stereo unspecified),-2.7,-1.3,-6.5,·,-4.8,i,·,·
COc1ccc(OC)c(CC(NC(C)=O)C(=O)NC2CCN(c3c(Cc4ccccc4)c(C)nc4ncnn34)CC2)c1 (stereo unspecified),-5.6,21.5*,1.4,-0.5,1.7,i,1.1,-5.0
N#Cc1cc([N+](=O)[O-])ccc1NC(=O)COC(=O)C1CCC(=O)N1 (stereo unspecified),1.4,19.8*,-4.7,·,-0.1,i,1.1,1.1
CN1/C(=C\C(=O)Nc2ccc(F)cc2)C(C)(C)c2ccccc21,4.2,5.2,4.9,-2.7,-1.1,i,·,·
CCOC(=O)Cc1csc(NC(=O)CN2CCOCC2)n1,1.1,-8.2,-6.1,0.0,2.4,i,·,·
COc1ccc(/C=C(\C#N)C(=O)N2CCOCC2)cc1Br,-1.9,-0.1,-6.5,-3.0,0.6,i,·,·
COc1cccc(C(=O)NC(=S)Nc2ccccc2N2CCCC2)c1,6.8,1.2,0.3,-2.0,-2.4,i,·,·
CC(C)c1ccc(CCNC(=O)CSC(=S)N2CCCC2)cc1,-3.6,-2.5,7.9,-1.7,1.7,i,·,·
Cc1onc(-c2ccccc2)c1C(=O)Nc1sc2c(c1C#N)CCC2,20.2,6.5,6.8,17.5,12.9,i,·,·
CCC[C@@H]1Cc2ccccc2N1C(C)=O,-1.8,19.6*,-5.4,·,-4.0,i,-1.9,-2.7
CCOc1ccc(CC(=O)NCc2cn3c(C)csc3n2)cc1,-4.5,21.8*,-2.3,-3.7,3.1,i,0.2,3.9
Cc1ccccc1NC(=O)CCS(=O)(=O)c1ccc(Br)s1,2.9,19.0*,5.9,-0.4,-0.9,i,-0.8,-0.2
